Experiment [1] deals with Glyceraldehyde-3-phosphate dehydrogenase (Homo sapiens) (UniProt P04406). The experiment is described as follows: Binding affinity to human recombinant his tagged GAPDH expressed in Escherichia coli assessed as absolute rate constant at 2 mM at pH 7 in presence of beta mercaptoethanol measured for 1 hr by HPLC method.
Experiment [2] shares this target. The experiment is described as follows: Binding affinity to human recombinant his tagged GAPDH expressed in Escherichia coli assessed as time constant at 200 uM measured after 1 min by spectrophotometric analysis. An outline of the steps: (§1)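 Racker band loss. 100 μM His-tagged hGAPDH (expressed in E. coli) with 200 μM inhibitor in 10 mM TEA, 5 mM EDTA, 10 mM KH2PO4, pH 7.6. Absorbance at 340 nm followed until reaction completion; traces fitted to a kinetic equation.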

Experiment [3] has the same target. The experiment is described as follows: Covalent inhibition of human recombinant his tagged GAPDH expressed in Escherichia coli assessed as residual activity at 100 uM measured after 3 hrs by spectrophotometric analysis. A digest of the protocol:
(§2)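 His-tagged hGAPDH from E. coli, 2 μM, preincubated at 25 °C with 10, 50 or 100 μM inhibitor for 30 min or 3 h in 10 mM TEA, 5 mM EDTA, 10 mM arsenate, pH 7.6. Residual activity of aliquots (enzyme 30–50 nM) measured with 1.5 mM NAD+, 100 μM DL-GAP, NADH at 340 nm, 25 °C. Relative to untreated enzyme; independent duplicates, mean ± SD.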

Experiment [4] shares this target. The experiment in a line: Covalent inhibition of human recombinant his tagged GAPDH expressed in Escherichia coli at 100 uM measured after 3 hrs by spectrophotometric analysis relative to control. A digest of the protocol: as §2
For experiment [5] the target is unchanged. The experiment in a line: Covalent inhibition of human recombinant his tagged GAPDH expressed in Escherichia coli at 50 uM measured after 30 mins by spectrophotometric analysis relative to control. An outline of the steps:
as §2

Experiment [6] has the same target. The experiment in a line: Binding affinity to human recombinant his tagged GAPDH expressed in Escherichia coli assessed as pseudo first order reaction at 2 mM at pH 7 in presence of beta mercaptoethanol measured for 1 hr by HPLC method.
For experiment [7] the target is unchanged. The experiment in a line: Inhibition of recombinant his tagged-GAPDH in human PANC-1 cells expressed in Escherichia coli at 100 uM relative to control.
For experiment [8] the target is unchanged. The experiment is described as follows: Inhibition of human recombinant his tagged GAPDH expressed in Escherichia coli at 10 uM incubated for 48 hrs relative to control. A digest of the protocol: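 Recombinant hGAPDH, 2 μM, with 10 μM inhibitor for 48 h at 37 °C in TEA/EDTA buffer, pH 7.6. Residual activity measured by the arsenate/NAD+/GAP assay, NADH at 340 nm, 25 °C. Expressed versus untreated enzyme; independent duplicates, mean ± SD.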

Experiment [9] has as its system PaCa-44. The experiment in a line: Antiproliferative activity against human PaCa-44 cells assessed as reduction in cell growth at 100 uM incubated for 48 hrs by crystal violet staining based analysis. The format is functional. An outline of the steps: (§3)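 PDAC lines and normal fibroblasts in DMEM-Glutamax, 10% FBS, 50 μg/ml gentamicin, 37 °C, 5% CO2. Seeded 5×10^3 cells/well for PDAC lines and 8×10^3 cells/well for fibroblasts. After 24 h, treated 48 h with 1–100 μM from 100 mM DMSO stocks. Crystal Violet read at A595, normalized to untreated cells. Mean ± SD (n = 4).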

The target of experiment [10] is Glyceraldehyde-3-phosphate dehydrogenase (Homo sapiens) (UniProt P04406). The experiment in a line: Binding affinity to human recombinant his tagged GAPDH expressed in Escherichia coli assessed elimination of racker band at measured after 30 hrs by spectrophotometric analysis. An outline of the steps: as §1
The target is the same in experiment [11]. The experiment in a line: Binding affinity to human recombinant his tagged GAPDH expressed in Escherichia coli assessed as time constant at 200 uM measured after 30 hrs by spectrophotometric analysis. A digest of the protocol:
as §1

The subject of experiment [12] is PaCa-44. The experiment is described as follows: Antiproliferative activity in human PaCa-44 cells habouring p53 mutant/C176S assessed as decrease in cell growth at 10 uM measured after 48 hrs by Crystal violet staining based analysis. The format is functional. A digest of the protocol: (§4)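 PaCa-3 (wt p53) and mutant-p53 PDAC lines exposed 48 h to 5 or 10 μM. Growth by Crystal Violet staining, each line normalized to its own untreated control. Mean ± SD, n = 4.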

Experiment [13] has as its target Glyceraldehyde-3-phosphate dehydrogenase (Homo sapiens) (UniProt P04406). The experiment is described as follows: Inhibition of recombinant his tagged-GAPDH in human PaCa-3 cells expressed in Escherichia coli at 100 uM relative to control.
Experiment [14] relates to PaCa-44. The experiment is described as follows: Antiproliferative activity against human PaCa-44 cells assessed as reduction in cell growth at 1 to 100 uM incubated for 48 hrs by crystal violet staining based analysis. It counts as functional. The following applies: dose 1-100 µM. An outline of the steps:
as §3

Experiment [15] relates to PANC-1. The experiment is described as follows: Antiproliferative activity in human PANC-1 cells habouring p53 mutant/R273H assessed as decrease in cell growth at 10 uM measured after 48 hrs by Crystal violet staining based analysis. It counts as functional. A digest of the protocol: as §4
Experiment [16] is described as follows: Antiproliferative activity in human PaCa-44 cells measured after 48 hrs by Crystal violet staining based analysis. The format is functional, cell-based. The following applies: PaCa-44, 48 h. An outline of the steps:
(§5)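 IC50 from Crystal Violet growth curves. Cells in DMEM-Glutamax with 10% FBS, seeded, then exposed after 24 h to 1–100 μM for 48 h. A595 normalized to untreated cells. Three independent experiments.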

The nature of experiment [17]: Antiproliferative activity in human PaCa-3 cells habouring wild type p53 assessed as decrease in cell growth at 5 uM measured after 48 hrs by Crystal violet staining based analysis relative to control. The format is functional. On the set-up: scale not given: the % may be the effect or the level left. An outline of the steps: as §4
A further experiment concerns Fibroblast. The experiment is described as follows: Antiproliferative activity against human Fibroblast assessed as reduction in cell growth at high concentration incubated for 48 hrs by crystal violet staining based analysis relative to control. It counts as functional. Also on record: scale not given: the % may be the effect or the level left. An outline of the steps: as §3

The test system of experiment [18] is MIA PaCa-2. The experiment is described as follows: Antiproliferative activity in human MIA PaCa-2 cells habouring p53 mutant/R248W assessed as decrease in cell growth at 10 uM measured after 48 hrs by Crystal violet staining based analysis. It counts as functional. A digest of the protocol: as §4
Experiment [19] concerns the target Glyceraldehyde-3-phosphate dehydrogenase (Homo sapiens) (UniProt P04406). The experiment is described as follows: Covalent inhibition of human recombinant his tagged GAPDH expressed in Escherichia coli at 10 uM measured after 30 mins by spectrophotometric analysis relative to control. An outline of the steps: as §2
Experiment [20] has as its system MIA PaCa-2. The experiment in a line: Antiproliferative activity in human MIA PaCa-2 cells measured after 48 hrs by Crystal violet staining based analysis. The format is functional, cell-based. Conditions: MIA PaCa-2, 48 h. A digest of the protocol:
as §5

The test system of experiment [21] is PANC-1. The experiment is described as follows: Antiproliferative activity against human PANC-1 cells assessed as reduction in cell growth at 1 to 100 uM incubated for 48 hrs by crystal violet staining based analysis. It counts as functional. The following applies: dose 1-100 µM. A digest of the protocol: as §3
In experiment [22] the test system is MIA PaCa-2. The experiment is described as follows: Antiproliferative activity against human MIA PaCa-2 cells assessed as reduction in cell growth at 1 to 100 uM incubated for 48 hrs by crystal violet staining based analysis. It counts as functional. The following applies: dose 1-100 µM. A digest of the protocol:
as §3

Experiment [23] deals with PANC-1. The experiment is described as follows: Antiproliferative activity in human PANC-1 cells measured after 48 hrs by Crystal violet staining based analysis. The format is functional, cell-based. The following applies: PANC-1, 48 h. A digest of the protocol:
as §5

The subject of another experiment is PaCa-3. The experiment is described as follows: Antiproliferative activity against human PaCa-3 cells assessed as reduction in cell growth at 1 to 100 uM incubated for 48 hrs by crystal violet staining based analysis. The following applies: dose 1-100 µM. It counts as functional. A digest of the protocol: as §3
Experiment [24] addresses Glyceraldehyde-3-phosphate dehydrogenase (Homo sapiens) (UniProt P04406). The experiment in a line: Binding affinity to human recombinant his tagged GAPDH expressed in Escherichia coli assessed elimination of racker band measured within 1 min by spectrophotometric analysis. A digest of the protocol: as §1
Experiment [25] has the same target. The experiment in a line: Inhibition of recombinant his tagged-GAPDH in human PaCa-44 cells expressed in Escherichia coli at 100 uM relative to control.
Experiment [26] is described as follows: Antiproliferative activity in human PaCa-3 cells measured after 48 hrs by Crystal violet staining based analysis. Conditions: Paca3, 48 h. It counts as functional, cell-based. A digest of the protocol: as §5

Calls of active or inactive are those of the source. No cut-off for these calls is given here.

Sequence of Glyceraldehyde-3-phosphate dehydrogenase (Homo sapiens) (P04406 2-335 limits assumed): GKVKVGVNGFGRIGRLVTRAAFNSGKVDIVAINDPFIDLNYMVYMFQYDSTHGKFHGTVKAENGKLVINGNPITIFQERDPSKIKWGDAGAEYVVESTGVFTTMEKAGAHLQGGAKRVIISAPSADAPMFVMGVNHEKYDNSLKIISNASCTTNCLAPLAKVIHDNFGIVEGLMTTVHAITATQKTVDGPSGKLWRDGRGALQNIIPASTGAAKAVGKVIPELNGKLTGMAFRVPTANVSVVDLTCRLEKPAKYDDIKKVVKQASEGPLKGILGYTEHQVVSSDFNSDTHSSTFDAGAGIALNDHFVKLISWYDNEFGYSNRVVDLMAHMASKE

`C=CC(=O)N1CCC[C@@H](n2nc(-c3ccc(Oc4ccccc4)cc3)c3c(N)ncnc32)C1`: the K in experiment [1] was 10.4 10^-4/M/s.
Consider `CC(C)[C@H]1CC[C@@]2(CO2)[C@H]2C(=O)OCC(C(=O)O)=C[C@H]12`, for which the K in experiment [2] turned out to be 0.701 min.
Turning to `O=C(O)c1ccccc1C1CC(Br)=NO1` (centres undefined), the inhibition (usually how much of the control response was suppressed) in experiment [3] is “inactive”.
For the molecule `BrC1=NOC(c2ccc(-c3nnn[nH]3)cc2)C1` (centres undefined), the inhibition entry in experiment [3] was “inactive”.
As for `BrC1=NOC(c2cccs2)C1` (centres undefined), in [3], the inhibition entry was “inactive”.
Same read-out and setting: the result for `NS(=O)(=O)c1ccc(C2CC(Br)=NO2)cc1` (centres undefined) reads “inactive”.
Regarding `O=C(O)c1ccc(C2CC(Br)=NO2)s1` (centres undefined), in [4], the inhibition is 20%.
As to `O=C(O)c1cccc(C2CC(Br)=NO2)c1` (centres undefined), the inhibition in experiment [4] turned out to be 20%.
`Oc1ccc(C2CC(Br)=NO2)cc1` (centres undefined): the inhibition in [4] worked out at 40%.
Turning to `O=C(O)c1ccc2c(c1)CCCC21CC(Br)=NO1` (centres undefined), the inhibition was 100% in experiment [5], 30% in experiment [7], 40% in experiment [4] and 40% in [8]. For the same molecule, the K in [6] is < 1 10^-8/s; in experiment [1] it was < 1 10^-8/M/s. Moreover, the result in the experiment on PaCa-44 [9] was Active.
`O=C(O)c1ccc(C2CC(Br)=NO2)cc1` (centres undefined): the K in [6] was 1.11 10^-6/s; in experiment [1], 1.84 10^-6/M/s. Besides, the inhibition in [4] was determined as 40%.
With `BrC1=NOC(c2ccccc2)C1` (centres undefined), the inhibition entry in [10] is “inactive”. Besides, the K in experiment [6] was 6.62 10^-5/s; in [1], 1.1 10^-4/M/s; in [11], 908 min. In experiment [4], the inhibition came out at 40%.
Consider `BrC1=NOC2(CCCc3ccccc32)C1` (centres undefined), for which the outcome with PaCa-44 [12], in the experiment with PaCa-44 [14], in the experiment on PANC-1 [15], in the experiment with MIA PaCa-2 [18], in the experiment with PANC-1 [21] and in the experiment on MIA PaCa-2 [22] was Active. Besides, the result in the experiment with PaCa-3 was Active. In addition, the inhibition in experiment [5] was 100%; in experiment [13] it was 100%; in experiment [7], 100%; in [4] it was 40%; in [19], 100%; in [8], 100%. For the same molecule, in experiment [25], the inhibition is 100%. For the same molecule, the results for the K in experiment [6], in experiment [1] and in experiment [2] were 5.25 10^-6/s, 8.75 10^-6/M/s and 0.2 min, respectively. The IC50 (in general, the concentration needed to halve the response being measured) was found to be 16.2 µM in experiment [16], 15.2 µM in the experiment on MIA PaCa-2 [20], 21.7 µM in the experiment with PANC-1 [23] and 4.69 µM in experiment [26]. The figures for the Activity (in [17]; in the experiment with Fibroblast) were 42% and 20%, respectively. Further, the inhibition entry in experiment [24] was “Active”.
Turning to `O=S(=O)(O)c1ccc(C2CC(Br)=NO2)cc1` (centres undefined), in experiment [4], the inhibition is 20%.
